Results taken from ChEMBL document CHEMBL1135657, “Novel dual inhibitors of AChE and MAO derived from hydroxy aminoindan and phenethylamine as potential treatment for Alzheimer's disease” (J Med Chem, 2002).

Tests used:
[1] = target: T1, Amine oxidase [flavin-containing] A (Rattus norvegicus, UniProt P21396); assay: In vitro inhibitory concentration against Monoamine oxidase A of rat brain homogenates; value ranges from 9-52; assay type: tissue-based
T1 sequence (P21396 whole entry): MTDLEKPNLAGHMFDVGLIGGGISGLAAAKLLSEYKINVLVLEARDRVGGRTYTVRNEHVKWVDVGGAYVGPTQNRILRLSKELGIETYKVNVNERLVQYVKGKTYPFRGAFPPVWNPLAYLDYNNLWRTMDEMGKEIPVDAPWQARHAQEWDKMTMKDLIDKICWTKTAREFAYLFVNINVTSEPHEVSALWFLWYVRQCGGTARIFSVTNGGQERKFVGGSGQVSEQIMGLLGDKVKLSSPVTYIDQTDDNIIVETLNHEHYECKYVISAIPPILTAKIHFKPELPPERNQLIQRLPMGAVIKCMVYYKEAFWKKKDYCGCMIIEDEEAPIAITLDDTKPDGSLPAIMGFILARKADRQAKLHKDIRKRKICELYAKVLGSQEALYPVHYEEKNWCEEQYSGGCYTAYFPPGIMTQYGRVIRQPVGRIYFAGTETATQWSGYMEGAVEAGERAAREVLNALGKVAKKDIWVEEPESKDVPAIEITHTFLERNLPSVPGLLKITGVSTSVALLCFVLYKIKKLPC

[2] = target: T2, Amine oxidase [flavin-containing] B (Rattus norvegicus, UniProt P19643); assay: In vitro inhibitory concentration against Monoamine oxidase B of rat brain homogenates; assay type: tissue-based
T2 sequence (P19643 whole entry): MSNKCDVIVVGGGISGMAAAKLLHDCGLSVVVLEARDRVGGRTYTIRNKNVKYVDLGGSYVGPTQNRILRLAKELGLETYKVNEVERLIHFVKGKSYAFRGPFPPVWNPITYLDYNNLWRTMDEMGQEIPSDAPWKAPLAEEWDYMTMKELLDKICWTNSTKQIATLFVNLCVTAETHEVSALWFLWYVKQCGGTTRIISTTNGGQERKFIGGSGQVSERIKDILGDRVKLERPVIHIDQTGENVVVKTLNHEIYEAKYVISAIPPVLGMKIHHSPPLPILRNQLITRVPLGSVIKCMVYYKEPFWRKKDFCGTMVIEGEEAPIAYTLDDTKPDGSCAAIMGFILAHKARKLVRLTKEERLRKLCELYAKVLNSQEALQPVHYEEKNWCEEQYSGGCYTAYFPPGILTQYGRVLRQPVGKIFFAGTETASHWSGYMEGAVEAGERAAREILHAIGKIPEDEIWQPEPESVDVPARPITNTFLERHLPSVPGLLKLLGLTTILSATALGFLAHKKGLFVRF

Acetylcholinesterase [3] = target: T3, Acetylcholinesterase (Homo sapiens, UniProt P22303); assay: In vitro inhibitory concentration against purified Acetylcholinesterase of human erythrocytes; value ranges from 0.12-0.41
[4] = Pseudo-first order rate constant for carbamoylation of ACHE at 20 (uM) concentration; assay type: ADME
Method in brief: (§1)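 Human erythrocyte AChE, Ellman method with 200 µM […] substrate, 0.1 M phosphate buffer pH 7.4, 37 °C. Progressive inhibition followed at 4–5 inhibitor concentrations. Pseudo-first-order carbamylation rate constants k_obs (min⁻¹) derived as per Bar-On et al. and reported ±SEM. Apparent bimolecular rate constant k_i calculated from these.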

[5] = Pseudo-first order rate constant for carbamoylation of ACHE at 50 (uM) concentration; assay type: ADME
Method in brief: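 Human erythrocyte AChE, same Ellman conditions: 200 µM […], 60 min preincubation at 37 °C, 0.1 M phosphate pH 7.4. Progressive inhibition followed at 4-5 inhibitor concentrations. Pseudo-first-order k_obs (min⁻¹) derived per concentration; apparent bimolecular carbamylation constant k_i calculated from these.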

[6] = target: T2, Amine oxidase [flavin-containing] B; assay: In vitro inhibitory concentration against Monoamine oxidase B of rat brain homogenates; value ranges from 0.8-2.9; assay type: tissue-based
Butyrylcholinesterase [7] = target: T4, Butyrylcholinesterase (Equus caballus, UniProt Q9N1N9); assay: In vitro inhibitory concentration against Butyrylcholinesterase of horse serum; value ranges from 0.64-0.89
[8] = Pseudo-first order rate constant for carbamoylation of ACHE at 40 (uM) concentration; assay type: ADME; method in brief: as §1
[9] = Bimolecular rate constant for carbamoylation of ACHE; assay type: ADME
Method in brief: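 Human erythrocyte AChE preincubated with inhibitor at 37 °C in 0.1 M phosphate buffer, pH 7.4, under Ellman conditions with 200 µM […]. Pseudo-first-order rate constants (k_obs) for progressive inhibition were obtained at 4-5 inhibitor concentrations. The apparent bimolecular carbamylation constant k_i was calculated from these.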

[10] = Pseudo-first order rate constant for carbamoylation of ACHE at 2.5(uM) concentration; assay type: ADME; method in brief: as §1
[11] = Pseudo-first order rate constant for carbamoylation of ACHE at 10 (uM) concentration; assay type: ADME; method in brief: as §1
Acetylcholinesterase [12] = target: T3, Acetylcholinesterase; assay: In vitro inhibitory concentration against purified Acetylcholinesterase of human erythrocytes; value ranges from 2.36-4.22
[13] = Pseudo-first order rate constant for carbamoylation of ACHE at 5 (uM) concentration; assay type: ADME; method in brief: as §1
[14] = target: T1, Amine oxidase [flavin-containing] A; assay: In vitro inhibitory concentration against Monoamine oxidase A of rat brain homogenates; value ranges from 8-43; assay type: tissue-based
Acetylcholinesterase [15] = target: T3, Acetylcholinesterase; assay: In vitro inhibitory concentration against purified Acetylcholinesterase of human erythrocytes; value ranges from 0.44-0.49
Acetylcholinesterase [16] = target: T3, Acetylcholinesterase; assay: In vitro inhibitory concentration against purified Acetylcholinesterase of human erythrocytes; value ranges from 252-806
Butyrylcholinesterase [17] = target: T4, Butyrylcholinesterase; assay: In vitro inhibitory concentration against Butyrylcholinesterase of horse serum; value ranges from 10.7-43.7
Method in brief: (§2)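 Ellman assay followed, with 200 µM butyrylthiocholine as substrate. Runs were in triplicate with four-point dose-response curves. IC50 and fiducial limits came from log concentration versus % inhibition.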

Butyrylcholinesterase [18] = target: T4, Butyrylcholinesterase; assay: In vitro inhibitory concentration against Butyrylcholinesterase of horse serum; value ranges from 0.70-0.92; method in brief: as §2
Acetylcholinesterase [19] = target: T3, Acetylcholinesterase
Acetylcholinesterase [20] = target: T3, Acetylcholinesterase; remark: listed apart in the source
Acetylcholinesterase [21] = target: T3, Acetylcholinesterase; assay: In vitro inhibitory concentration against purified Acetylcholinesterase of human erythrocytes; value ranges from […]-[…]
Butyrylcholinesterase [22] = target: T4, Butyrylcholinesterase; assay: In vitro inhibitory concentration against Butyrylcholinesterase of horse serum; value ranges from 7.65-13.2; method in brief: as §2
[23] = target: T1, Amine oxidase [flavin-containing] A; assay: In vitro inhibitory concentration against Monoamine oxidase A of rat brain homogenates 47-101; assay type: tissue-based
[24] = target: T1, Amine oxidase [flavin-containing] A; assay: In vitro inhibitory concentration against Monoamine oxidase A of rat brain homogenates; value ranges from 5.6-11.1; assay type: tissue-based
Acetylcholinesterase [25] = target: T3, Acetylcholinesterase; assay: In vitro inhibitory concentration against purified Acetylcholinesterase of human erythrocytes; value ranges from 0.025-0.027
Butyrylcholinesterase [26] = target: T4, Butyrylcholinesterase; assay: In vitro inhibitory concentration against Butyrylcholinesterase of horse serum; value ranges from 0.038-0.064; method in brief: as §2
Acetylcholinesterase [27] = target: T3, Acetylcholinesterase; assay: In vitro inhibitory concentration against purified Acetylcholinesterase of human erythrocytes; value ranges from 0.012-0.014
[28] = target: T1, Amine oxidase [flavin-containing] A; assay: In vitro inhibitory concentration against Monoamine oxidase A of rat brain homogenates; value ranges from 5.6-19.6; assay type: tissue-based
[29] = target: T1, Amine oxidase [flavin-containing] A; assay: biochemical; assay type: tissue-based, Brain
Butyrylcholinesterase [30] = target: T4, Butyrylcholinesterase; assay: In vitro inhibitory concentration against Butyrylcholinesterase of horse serum; value ranges from 0.76-4.2; method in brief: as §2
Acetylcholinesterase [31] = target: T3, Acetylcholinesterase; assay: In vitro inhibitory concentration against purified Acetylcholinesterase of human erythrocytes; value ranges from 8.99-49.4
[32] = target: T2, Amine oxidase [flavin-containing] B; assay: In vitro inhibitory concentration against Monoamine oxidase B of rat brain homogenates; value ranges from 80.-92
Acetylcholinesterase [33] = target: T3, Acetylcholinesterase; remark: listed apart in the source
[34] = target: T1, Amine oxidase [flavin-containing] A; assay: In vitro inhibitory concentration against Monoamine oxidase A of rat brain homogenates; value ranges from 0.22-0.29; assay type: tissue-based
Butyrylcholinesterase [35] = target: T4, Butyrylcholinesterase; assay: In vitro inhibitory concentration against Butyrylcholinesterase of horse serum; value ranges from 0.34-1.03; method in brief: as §2
[36] = target: T1, Amine oxidase [flavin-containing] A; assay: In vitro inhibitory concentration against Monoamine oxidase A of rat brain homogenates; value ranges from 30-230; assay type: tissue-based

T3 sequence (P22303 whole entry): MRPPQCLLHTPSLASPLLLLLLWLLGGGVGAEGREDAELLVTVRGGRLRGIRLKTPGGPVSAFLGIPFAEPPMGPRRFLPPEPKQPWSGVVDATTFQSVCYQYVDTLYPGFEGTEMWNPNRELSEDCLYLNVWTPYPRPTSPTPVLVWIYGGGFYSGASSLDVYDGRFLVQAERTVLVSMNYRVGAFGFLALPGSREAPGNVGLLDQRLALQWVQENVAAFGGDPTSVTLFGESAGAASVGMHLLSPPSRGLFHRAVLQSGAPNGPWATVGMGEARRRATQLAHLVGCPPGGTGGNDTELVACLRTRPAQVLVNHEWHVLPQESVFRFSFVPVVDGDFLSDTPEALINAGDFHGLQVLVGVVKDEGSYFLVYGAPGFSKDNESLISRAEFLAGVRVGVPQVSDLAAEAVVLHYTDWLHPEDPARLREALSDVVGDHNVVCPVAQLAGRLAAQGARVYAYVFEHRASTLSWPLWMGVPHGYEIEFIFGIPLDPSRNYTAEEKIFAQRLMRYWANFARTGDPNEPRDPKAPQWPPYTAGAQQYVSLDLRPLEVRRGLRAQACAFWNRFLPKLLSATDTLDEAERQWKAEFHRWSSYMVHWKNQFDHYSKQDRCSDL
T4 sequence (Q9N1N9 whole entry): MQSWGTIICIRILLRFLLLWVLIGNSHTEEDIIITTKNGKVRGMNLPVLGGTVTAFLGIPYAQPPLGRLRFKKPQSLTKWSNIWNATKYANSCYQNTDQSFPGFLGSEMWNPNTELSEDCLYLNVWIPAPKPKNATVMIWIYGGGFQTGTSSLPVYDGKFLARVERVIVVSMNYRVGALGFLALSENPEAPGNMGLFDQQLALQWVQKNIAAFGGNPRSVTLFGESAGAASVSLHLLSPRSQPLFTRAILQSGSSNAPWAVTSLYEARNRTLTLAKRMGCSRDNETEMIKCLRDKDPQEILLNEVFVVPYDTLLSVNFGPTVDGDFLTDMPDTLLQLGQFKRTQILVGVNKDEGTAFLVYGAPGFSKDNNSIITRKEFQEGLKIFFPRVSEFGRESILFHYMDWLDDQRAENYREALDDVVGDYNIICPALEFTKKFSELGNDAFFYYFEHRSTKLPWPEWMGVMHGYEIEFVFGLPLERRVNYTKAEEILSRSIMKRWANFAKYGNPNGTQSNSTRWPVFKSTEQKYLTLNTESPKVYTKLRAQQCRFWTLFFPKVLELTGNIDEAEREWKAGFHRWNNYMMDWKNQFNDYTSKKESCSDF

CNCCc1cccc(OC(=O)N(C)C)c1
IC50 [1]: 22 µM | IC50 [2]: > 1000 µM | IC50 (Acetylcholinesterase [3]): 0.28 µM

C#CCN(C)C(C)Cc1cccc(OC(=O)N(C)CCCCCC)c1 (stereo not given)
K obs [4]: 30 min⁻¹ | K obs [5]: 63 min⁻¹ | IC50 [6]: 1.5 µM | IC50 (Butyrylcholinesterase [7]): 0.72 µM | K obs [8]: 55 min⁻¹ | Bimolecular carbamoylation rate constant (ki) [9]: 17.25 M⁻¹ s⁻¹ | K obs [10]: 14 min⁻¹ | K obs [11]: 23 min⁻¹ | IC50 (Acetylcholinesterase [12]): 3.06 µM | K obs [13]: 15 min⁻¹ | IC50 [14]: 20 µM

CN(C)C(=O)Oc1cccc2c1C(N)CC2 (stereo not given)
IC50 (Acetylcholinesterase [15]): 0.46 µM

C#CCN(C)C1CCc2cccc(OC(=O)N(C)CC)c21 (stereo not given)
IC50 (Acetylcholinesterase [16]): 439 µM | IC50 (Butyrylcholinesterase [17]): 20 µM

C#CCN(C)C1CCc2c(OC(=O)N(C)CC)cccc21 (stereo not given)
IC50 (Butyrylcholinesterase [18]): 0.79 µM | IC50 (Acetylcholinesterase [19]): 14.9 µM

CCN(C)C(=O)Oc1cccc2c1C(N)CC2 (stereo not given)
IC50 [2]: > 1000 µM | IC50 (Acetylcholinesterase [20]): 10.5 µM

COc1ccc(N(C)C(=O)Oc2ccc3c(c2)C(N)CC3)cc1 (stereo not given)
IC50 (Acetylcholinesterase [21]): 0.3 µM | IC50 (Butyrylcholinesterase [22]): 9.91 µM

C#CCNC1CCc2ccc(OC(=O)NCCC)cc21 (stereo not given)
IC50 [23]: 69 µM

CCN(C)C(=O)Oc1cccc2c1CCC2N (stereo not given)
IC50 [2]: > 1000 µM | IC50 [24]: 7.9 µM | IC50 (Acetylcholinesterase [25]): 0.026 µM | IC50 (Butyrylcholinesterase [26]): 0.054 µM

CN(C)C(=O)Oc1cccc2c1CCC2N(C)C (stereo not given)
IC50 (Acetylcholinesterase [27]): 0.013 µM | IC50 [2]: > 1000 µM | IC50 [28]: 10 µM

CCN(C)C(=O)Oc1ccc2c(c1)C(N)CC2 (stereo not given)
IC50 [2]: > 1000 µM | IC50 [29]: 12.9 µM | IC50 (Butyrylcholinesterase [30]): 1.9 µM | IC50 (Acetylcholinesterase [31]): 19 µM

C#CCNC1CCc2c(OC(=O)N(C)C)cccc21 (stereo not given)
IC50 [32]: 86 µM | IC50 (Acetylcholinesterase [33]): 0.053 µM | IC50 [34]: 0.26 µM

CN(C)C(=O)Oc1ccc2c(c1)C(N)CC2 (stereo not given)
IC50 (Butyrylcholinesterase [35]): 0.63 µM | IC50 [36]: 80 µM
